Bioassay records: PubChem BioAssay, NMMLSC
This is a sample that favours compounds with a hit; in the whole collection about 2.5% have one here.
MEKK2wt PB1 HTS = raises or lowers MEK5 binding to wildtype human MEKK2 PB1 domain; bead flow cytometry, Alexa488-MEK5 binding to MEKK2 WT; actives lie on both sides; binding response (% of control), % at 10 µM; AID 1531; actives 1.1% (n = 290,000); in the data active means binding response below about 67% or above about 130%
ABCG2 block = blocks JC-1 efflux by human ABCG2 transporter; IgMXP3 cells, flow cytometry; actives 0.1% (n = 190,000); Q9UNQ0; inhibition, % at 6.6 µM; AID 1325;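 active means inhibition above 80%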
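Read-out basis: Efflux inhibition in percent versus controls | Test system: ABCG2 IgMXP3 and barcoded ABCB1 CCRF-Adr cell mix | Quantity: 3 million cells/mL in well | Schedule: 10 min at 25 °C | Control set: Nicardipine as high control, DMSO as low control | Reagent: JC-1 as fluorescent efflux pump substrate | Signal: Flow cytometry of retained JC-1 fluorescence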
MEKK3 PB1 HTS = MEKK3-MEK5 PB1 interaction, increase or decrease. actives 1.4% (n = 290,000). AID 1529. bead-based flow cytometry, Alexa488-MEK5 binding to MEKK3; actives lie on both sides; 0 = blocked by unlabeled MEK5, 100 = vehicle. binding response (% of control), % at 10 µM. Q99759;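 active means binding response more than 3 SD above or below the average of its plate-row segment, actives on both sides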;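 further: Alexa488 bead fluorescence after subtracting the streptavidin-only scavenger bead signal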
Target sequence (Q99759 whole entry, looked up): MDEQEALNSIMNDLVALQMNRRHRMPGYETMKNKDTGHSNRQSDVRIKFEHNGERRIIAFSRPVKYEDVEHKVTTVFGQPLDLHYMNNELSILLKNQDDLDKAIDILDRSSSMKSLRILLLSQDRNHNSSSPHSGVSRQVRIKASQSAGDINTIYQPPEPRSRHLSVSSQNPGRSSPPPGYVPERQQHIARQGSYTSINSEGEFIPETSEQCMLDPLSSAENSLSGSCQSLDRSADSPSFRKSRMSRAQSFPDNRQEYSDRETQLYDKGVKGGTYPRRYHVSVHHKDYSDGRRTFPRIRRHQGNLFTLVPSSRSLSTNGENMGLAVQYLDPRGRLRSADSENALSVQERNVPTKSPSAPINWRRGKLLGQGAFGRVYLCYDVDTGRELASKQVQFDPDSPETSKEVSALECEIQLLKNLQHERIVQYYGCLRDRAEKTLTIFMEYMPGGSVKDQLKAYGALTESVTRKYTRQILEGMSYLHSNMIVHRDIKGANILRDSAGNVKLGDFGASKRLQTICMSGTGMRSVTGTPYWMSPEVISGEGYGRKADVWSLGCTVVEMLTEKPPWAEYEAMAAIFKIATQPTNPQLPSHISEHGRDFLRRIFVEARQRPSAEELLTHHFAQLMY
Efflux pump inh = antifungal efflux pump inhibition, Nile Red retention; S. cerevisiae Candida pump triplex; inhibition, % at 10 µM; actives 0.44% (n = 330,000);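 active means plate passing quality check with inhibition over a set limit, or well fluorescence over plate mean plus 4 SD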;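 further: Nile Red retained in pooled yeast measured as flow cytometry median fluorescence; higher means more Nile Red kept so more efflux inhibition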
MEKK2 mut-MEK5 = signal of MEK5 binding to mutant human MEKK2 PB1 domain; AID 1530; actives 0.35% (n = 290,000); percent response, % at 10 µM; bead flow cytometry, Alexa488-MEK5 binding to MEKK2 mutant; in the data active means percent response above about 24%, passing the limit was not always enough
ABCB1 inh = blocks JC-1 efflux by human ABCB1 transporter | CCRF-Adr cells, flow cytometry | inhibition, % at 6.6 µM | actives 0.067% (n = 190,000) | AID 1326; in the data active means inhibition above about 40%;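 further: higher value means more JC-1 retained so stronger ABCB1 efflux block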
MEKK2wt confirm = raises or lowers MEK5 binding to wildtype human MEKK2, retest; shares compounds with MEKK3 PB1 HTS; bead flow cytometry, Alexa488-MEK5 binding to MEKK2 WT; actives lie on both sides; binding response (% of control), % at 10 µM; actives 2.4% (n = 5,900); in the data active means binding response below about 16% or above about 210%; inactive means in between
MEKK2mut confirm = signal of MEK5 binding to mutant human MEKK2, retest; actives 2% (n = 5,900); percent response, % at 10 µM; bead flow cytometry, Alexa488-MEK5 binding to MEKK2 mutant; shares compounds with MEKK3 PB1 HTS; AID 1893; in the data active means percent response mostly above about 71%, no sharp cut-off; inactive means mostly below about 38%;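 further: higher means compound restores mutant binding toward wildtype level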
MEKK3 confirm = confirmation of inhibitors of MEK5 binding to human MEKK3. AID 1894. bead flow cytometry, Alexa488-MEK5 binding to MEKK3; stronger effect = lower value. shares compounds with MEKK3 PB1 HTS. actives 1.8% (n = 5,900). binding response (% of control), % at 10 µM;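 active means binding response below 72% of control, or above a set upper limit, though filed actives all read lower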
Hits are given with their value; – = inactive; · = no result given; [ ] = another dose, or the depositor's remark.

SMILES	MEKK2wt PB1 HTS	ABCG2 block	MEKK3 PB1 HTS	Efflux pump inh	MEKK2 mut-MEK5	ABCB1 inh	MEKK2wt confirm	MEKK2mut confirm	MEKK3 confirm
O=C(Nc1ccc(Cl)cc1)NC1CCCC1Cc1ccco1 (centres undefined)	–	–	–	–	–	–	·	·	·
Cn1ncc(N=Cc2c(O)ccc3ccccc23)c1C(=O)N1CCOCC1	–	·	–	–	–	·	·	·	·
COc1ccc(C)cc1Nc1n[n+](-c2ccccc2)c(-c2ccc(OC)c(OC)c2OC)s1	149	·	–	–	–	·	–	–	–
COc1cc2c(=O)n(CC3CCCO3)c(=O)n(CC(=O)Nc3ccccc3)c2cc1OC (centres undefined)	–	·	–	–	–	·	·	·	·
O=C(Cc1ccc([N+](=O)[O-])cc1)N/N=C/c1ccc([N+](=O)[O-])o1	–	–	–	–	–	–	·	·	·
C/C=C/c1ccc(OCCCCN(C)Cc2ccccc2)c(OC)c1	139	·	–	–	–	·	–	–	–
N#Cc1ccc2[nH]c(CO)c(-c3ccccc3)c2c1	-13.0[inhibitor]	·	0.0[inhibitor]	–	–	·	–	–	–
O=c1c2sccc2n(Cc2cccc(F)c2)c(=O)n1-c1ccc(F)cc1	–	–	–	–	–	–	·	·	·
CS(=O)(=O)N(Cc1ccc(Cl)cc1)c1ccc(C(=O)NCC2CCCO2)cc1 (centres undefined)	–	–	–	–	–	–	·	·	·
COc1ccc(-n2cc(CNC3CCN(C)CC3)c(-c3cccc(F)c3)n2)cc1	169	–	–	–	–	–	–	–	–
c1ccc(COc2ccc(OCCCNC3CCCC3)cc2)cc1	140.0	–	–	–	–	–	–	–	–
CCCCc1nnc(NC(=O)CSCc2cc(=O)n3cc(C)sc3n2)s1	–	·	–	–	–	·	·	·	·
CCn1cc(C=C2C(=O)c3ccccc3C2=O)c2ccccc21	33.0[inhibitor]	–	–	·	–	–	–	–	–
N#C/C(=C\c1ccc(O)cc1)C(=O)N1CCCC1	–	·	–	–	–	·	·	·	·
COc1ccc(S(=O)(=O)N2CC(C(=O)O)Oc3ccc(Cl)cc32)cc1 (centres undefined)	–	·	–	–	36.0	·	–	–	–
COC(=O)CC(NS(=O)(=O)c1cccs1)c1ccccc1Cl (centres undefined)	–	–	–	–	–	–	·	·	·
Cc1ccnc(NC(=O)CCc2c[nH]c3ccccc23)c1	–	·	–	–	–	·	·	·	·
CN(C)C(=O)N1CCC(C(=O)NCc2ccccc2)CC1	-2.0[inhibitor]	–	1.0[inhibitor]	–	–	–	–	–	–
Cn1c(OCc2cccnc2)nc2c1c(=O)n(Cc1ccc(F)cc1)c(=O)n2C	–	·	71[inhibitor]	–	–	·	–	–	–
CC1=CC(C)(C)N(C(=O)Nc2ccccc2)c2ccccc21	–	–	43[inhibitor]	–	–	–	–	–	–
Cc1nc2ccc(NC(=O)c3nn(CC(C)C)c(=O)c4ccccc34)cc2s1	–	–	148	–	–	–	–	–	–
Cn1c(SCC(=O)NNC(=O)c2ccc(Br)cc2)nnc1-c1cccnc1	–	–	–	–	–	–	·	·	·
Cc1ccc(C)c2c1cc(C)c1nnc(SCC(=O)c3cccs3)n12	–	–	148	–	–	–	–	–	–
O=C(COC(=O)CCC(NC(=O)OCc1ccccc1)C(=O)OCC(=O)Nc1ccccc1)Nc1ccccc1 (centres undefined)	–	–	152	–	–	–	–	–	–
Nc1[nH]ncc1-c1ccccc1	–	–	–	–	–	–	·	·	·
